From ChEMBL document CHEMBL2417381, “New anticancer agents mimicking protein recognition motifs” (J Med Chem, 2013) come the findings set out here.

Structures are written as SMILES. Active and inactive are the calls of the source. The rule behind the calls is not given here.

Series [1] has as its system M14. The series can be described thus: Cell cycle arrest in human M14 cells assessed as accumulation at G2/M phase after 24 hrs by propidium iodide staining-based flow cytometry. The format is functional. The conditions noted are these: in the assay text read “accumulation at S phase” for “accumulation at G2/M phase”. In outline:
(§1)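 5 × 10^4 M14 cells cultured 24 h, then dosed and cultured a further 24 or 48 h. Permeabilized cells labelled 30 min at 4 °C with propidium iodide in 0.1% sodium citrate/0.1% Triton X-100, then analysed by flow cytometry. For cell cycle, 10,000 events per sample assigned to G0/G1, S and G2/M. Each determination repeated three times.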
For orientation: Flow cytometry measures light scatter and fluorescence of single cells or particles in a stream.

In series [2] the test system is M14. Kind of series: Cell cycle arrest at G1/S phase in human M14 cells assessed as increase in cyclin A expression at IC50 after 48 hrs by Western blotting analysis. The class given is functional, cell-based. The method, boiled down:
(§2)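 Treated cells lysed in modified RIPA buffer (10 mM Tris-HCl pH 7.4, 150 mM NaCl, 1 mM EDTA, 1% NP40, 0.1% deoxycholate, 1 mM PMSF, protease inhibitors). Equal protein loads separated on 10–12% SDS-PAGE and blotted to nitrocellulose. Blocked in 10% milk/0.1% Tween-20, probed with anti-cyclin A or anti-p53 and HRP secondary; tubulin used as loading reference.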
A general note: A western blot detects proteins with antibodies after separation by electrophoresis.

Series [3] concerns M14. The series can be described thus: Cell cycle arrest at S phase in human M14 cells assessed as change in size of nucleus after 24 hrs by DAPI staining-based fluorescence microscopy. The class given is functional. The method, boiled down:
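M14 cells grown on coverslips and dosed after 24 h. Fixed in 3.7% formaldehyde for 30 min, quenched with 0.1 M glycine, then DAPI-stained 20 min at room temperature. Nuclear areas measured by fluorescence microscopy image analysis. Mean ± SEM of at least twenty measurements; one-way ANOVA with Bonferroni post test.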

Series [4] relates to M14. Kind of series: Induction of apoptosis in human M14 cells assessed as accumulation of p53 in nuclear fraction after 24 hrs by Western blotting analysis relative to control. The class given is functional, cell-based.
In a further series the test system is Huh-7. Kind of series: Antiproliferative activity against human HuH7 cells after 48 hrs by MTT assay. The conditions noted are these: Huh-7, 48 h. The class given is functional, cell-based. The method, boiled down: (§3)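 Cells grown at 37 °C in DMEM with 25 mM glucose, 10% fetal calf serum, penicillin/streptomycin and 2 mmol/L glutamine. 5000 cells per well; after 24 h, exposed to 100 nM–100 µM for 24 and 48 h. MTT 1 mg/mL for 1–3 h at 37 °C, formazan dissolved in DMSO, absorbance read at 550 and 620 nm. IC50 from four-parameter sigmoidal nonlinear regression.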
A general note: Tetrazolium assays rely on reduction of a dye to a coloured formazan, in cell work by metabolically active cells.

In series [5] the test system is M14. Kind of series: Induction of apoptosis in human M14 cells after 48 hrs by propidium iodide staining-based flow cytometry. The format is functional, cell-based. The method, boiled down:
as §1

The subject of series [6] is M14. Kind of series: Cell cycle arrest in human M14 cells assessed as accumulation at G0/G1 phase after 24 hrs by propidium iodide staining-based flow cytometry. The conditions noted are these: in the assay text read “accumulation at S phase” for “accumulation at G0/G1 phase”. The class given is functional. In outline: as §1
Series [7] has as its system M14. The series can be described thus: Induction of p53 expression in human M14 cells after 48 hrs by Western blotting analysis. The class given is functional, cell-based. The method, boiled down: as §2
The test system of series [8] is M14. Kind of series: Induction of p53 expression in human M14 cells after 24 hrs by Western blotting analysis. The format is functional, cell-based. In outline:
as §2

The test system of a further series is Jurkat. Kind of series: Antiproliferative activity against human Jurkat cells after 48 hrs by MTT assay. The class given is functional, cell-based. In outline:
as §3

Series [9] has as its system M14. The series can be described thus: Cell cycle arrest at G1/S phase in human M14 cells assessed as increase in cyclin A expression at IC50 after 24 hrs by Western blotting analysis. The format is functional, cell-based. In outline: as §2
For series [10], the system named is M14. Kind of series: Antiproliferative activity against human M14 cells assessed as cell viability incubated for 24 hrs followed by compound washout measured after 48 hrs by MTT assay. The class given is functional, cell-based. The method, boiled down: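 M14 cells exposed for 24 h, then medium removed and cells resuspended in compound-free medium. Further incubation for 24 and 48 h, then viability read by MTT: 1 mg/mL for 1–3 h at 37 °C, formazan dissolved in DMSO, absorbance at 550 and 620 nm.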

For series [11], the system named is M14. The series can be described thus: Cytostatic activity against human M14 cells at 5 to 10 uM after 24 hrs by trypan blue dye exclusion assay relative to control. The format is functional, cell-based. The method, boiled down:
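Exponentially growing M14 cells plated and grown 24 h. Then treated at 5 and 10 µM in 0.1% DMSO for 24, 48 or 72 h. Stained with 0.2% trypan blue and counted in a hemocytometer; percentage of dead cells calculated.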

The subject of a further series is MCF7. The series can be described thus: Antiproliferative activity against human MCF7 cells after 48 hrs by MTT assay. The class given is functional, cell-based. The following applies: MCF7, 48 h. In outline:
as §3

The subject of series [12] is M14. Kind of series: Induction of apoptosis in human M14 cells assessed as accumulation of p53 in nuclear fraction after 48 hrs by Western blotting analysis relative to control. The class given is functional, cell-based.
Another series deals with RAW264.7. Kind of series: Antiproliferative activity against mouse RAW264.7 cells after 48 hrs by MTT assay. The following applies: RAW264.7, 48 h. The class given is cell-based. The method, boiled down:
as §3

In series [13] the test system is M14. The series can be described thus: Antiproliferative activity against human M14 cells after 48 hrs by MTT assay. The class given is functional, cell-based. The following applies: M14, 48 h. In outline:
as §3

Series [14] has as its system M14. Kind of series: Cell cycle arrest in human M14 cells assessed as accumulation at S phase after 24 hrs by propidium iodide staining-based flow cytometry. The class given is functional. The method, boiled down:
as §1

Series [15] can be described thus: Solubility of the compound in phosphate buffer at pH 7.4 by UV-Visible spectrophotometry. The class given is physicochemical. In outline:
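10 mM DMSO stock added one microlitre at a time, 10 min apart, to 20 mM phosphate buffer with 150 mM KCl, pH 7.4, at 25 °C. Precipitation followed as the rise in light-scattering absorbance over 500–900 nm.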

Series [16] has as its target Tumour suppressor p53/oncoprotein Mdm2 (Homo sapiens) (UniProt P04637+Q00987). Kind of series: Inhibition of human recombinant p53-MDM2 interaction assessed as p53 release by NMR spectroscopy relative to untreated control. The class given is protein assay. The method, boiled down:
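Complex formed from refolded recombinant His-tagged human p53 (residues 1-312, expressed in E. coli BL21(DE3) RIL) and refolded MDM2, mixed 1:2, with excess MDM2 removed by gel filtration. Complex at 0.1 mM in 50 mM phosphate pH 7.4, 150 mM KCl, 5 mM DTT; formal protein:inhibitor molar ratio 1:1.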

Sequence of Tumour suppressor p53/oncoprotein Mdm2 (Homo sapiens) (P04637 whole entry, looked up, the tested form may be a part): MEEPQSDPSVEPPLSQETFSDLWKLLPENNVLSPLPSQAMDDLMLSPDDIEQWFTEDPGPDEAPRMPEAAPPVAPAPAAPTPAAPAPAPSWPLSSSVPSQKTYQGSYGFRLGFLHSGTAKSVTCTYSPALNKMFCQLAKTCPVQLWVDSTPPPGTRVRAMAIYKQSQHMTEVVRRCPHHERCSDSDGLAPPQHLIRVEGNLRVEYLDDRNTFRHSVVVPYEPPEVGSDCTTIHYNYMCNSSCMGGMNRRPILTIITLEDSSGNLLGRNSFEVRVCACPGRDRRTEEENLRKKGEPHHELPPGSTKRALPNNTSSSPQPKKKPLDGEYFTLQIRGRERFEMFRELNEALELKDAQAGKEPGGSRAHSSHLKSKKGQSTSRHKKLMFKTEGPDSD
Sequence of Tumour suppressor p53/oncoprotein Mdm2 (Homo sapiens) (Q00987 whole entry, looked up, the tested form may be a part): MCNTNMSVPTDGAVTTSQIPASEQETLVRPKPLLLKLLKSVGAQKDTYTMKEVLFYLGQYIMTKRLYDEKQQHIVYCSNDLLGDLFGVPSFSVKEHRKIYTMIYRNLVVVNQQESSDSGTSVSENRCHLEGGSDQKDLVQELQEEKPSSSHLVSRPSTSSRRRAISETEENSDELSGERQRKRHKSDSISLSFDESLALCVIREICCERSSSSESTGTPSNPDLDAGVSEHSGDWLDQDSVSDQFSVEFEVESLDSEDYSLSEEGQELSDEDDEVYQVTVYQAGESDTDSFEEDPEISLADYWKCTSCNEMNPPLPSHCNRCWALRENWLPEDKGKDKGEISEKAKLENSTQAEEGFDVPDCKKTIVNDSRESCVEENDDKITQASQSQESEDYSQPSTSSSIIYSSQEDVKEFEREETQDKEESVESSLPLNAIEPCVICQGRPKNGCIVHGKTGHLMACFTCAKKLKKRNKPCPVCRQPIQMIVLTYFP

Take `Cc1c(C(=O)c2ccccc2)cc(C(=O)NCc2cccc(I)c2)n1Cc1ccccc1`: the outcome in the series with M14 [1], in the series on M14 [2], with M14 [3], with M14 [4], in the series on M14 [5] and in the series on M14 [6] was Active. Besides, the result with M14 [8], in the series on M14 [9] and with M14 [14] was Active. Also, the IC50 in the series with Huh-7 was over 100 µM; in the series on Jurkat, over 100 µM; with MCF7 it was over 100 µM; in the series with RAW264.7 it was over 100 µM; with M14 [13], 5 µM. Also, the result in the series with M14 [7], in the series on M14 [10], with M14 [11] and with M14 [12] was inactive.

`Cc1c(C(=O)c2ccccc2)cc(C(=O)NCc2cccc(Cl)c2)n1Cc1ccccc1`: the result in the series with M14 [1], in the series on M14 [3], in the series with M14 [4], in the series on M14 [5], in the series with M14 [6] and in the series on M14 [8] was Active. For the same molecule, the result with M14 [9] and in the series on M14 [14] was Active. Besides, the IC50 is over 100 µM in the series on Huh-7; over 100 µM with Jurkat; over 100 µM in the series on MCF7; over 100 µM in the series on RAW264.7; 7.5 µM with M14 [13]. The outcome in the series on M14 [7], in the series on M14 [10], in the series on M14 [11] and in the series with M14 [12] was inactive.

For the molecule `Cc1ccc(Cn2c(C(=O)NCc3cccc(Cl)c3)cc(C(=O)c3ccccc3)c2C)cc1`, the outcome in the series with M14 [1], in the series on M14 [2], with M14 [3], with M14 [4], with M14 [5] and in the series with M14 [6] was Active. Also, the outcome in the series on M14 [8], in the series with M14 [9] and in the series on M14 [14] was Active. The IC50 in the series on Huh-7 was over 100 µM; in the series with Jurkat, over 100 µM; with MCF7, over 100 µM; in the series on RAW264.7, over 100 µM; in the series with M14 [13], 2.5 µM. Also, the outcome in the series on M14 [7], in the series with M14 [10], with M14 [11] and with M14 [12] was inactive. The molecule further had a solubility in [15] of at most 6.8 µM. Also, the inhibition result in series [16] is “inactive”.

One may read the IC50 as the concentration at which inhibition is half-maximal. In general, solubility refers to the concentration that dissolves in the medium under given conditions.
